# Laboratory results: PMC9827036 (Current Research in Pharmacology and Drug Discovery, 2022)
# Like-named read-outs stand apart in the source and are kept apart here.
# Tests used:
# FAK [1] = biological target: T1, FAK (Homo sapiens, UniProt Q05397); assay: Western blot of FAK-Tyr-397 phosphorylation in suspended Caco-2 cells; assay type: cell-based
# Method in brief: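 Caco-2 cells held in suspension on plates pre-coated with 1% heat-inactivated BSA to avoid adhesion-driven FAK activation. Treated with compound (100 pM–1000 nM) or H2O for 1 h at 37 °C, then lysed. Lysates resolved by 10% SDS-PAGE on nitrocellulose, probed for pTyr-397 FAK with total FAK as loading control. Read-out: pTyr-397/FAK fold change; n = 4–8.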
# FAK [2] = biological target: T1, FAK; settings: 10 nM, suspended Caco-2 cells; ref Wang et al., 2019b; cited from earlier work
# Caco-2 cells = settings: in vitro; ref Wang et al., 2019b; cited from earlier work
# T1 sequence (Q05397 whole entry): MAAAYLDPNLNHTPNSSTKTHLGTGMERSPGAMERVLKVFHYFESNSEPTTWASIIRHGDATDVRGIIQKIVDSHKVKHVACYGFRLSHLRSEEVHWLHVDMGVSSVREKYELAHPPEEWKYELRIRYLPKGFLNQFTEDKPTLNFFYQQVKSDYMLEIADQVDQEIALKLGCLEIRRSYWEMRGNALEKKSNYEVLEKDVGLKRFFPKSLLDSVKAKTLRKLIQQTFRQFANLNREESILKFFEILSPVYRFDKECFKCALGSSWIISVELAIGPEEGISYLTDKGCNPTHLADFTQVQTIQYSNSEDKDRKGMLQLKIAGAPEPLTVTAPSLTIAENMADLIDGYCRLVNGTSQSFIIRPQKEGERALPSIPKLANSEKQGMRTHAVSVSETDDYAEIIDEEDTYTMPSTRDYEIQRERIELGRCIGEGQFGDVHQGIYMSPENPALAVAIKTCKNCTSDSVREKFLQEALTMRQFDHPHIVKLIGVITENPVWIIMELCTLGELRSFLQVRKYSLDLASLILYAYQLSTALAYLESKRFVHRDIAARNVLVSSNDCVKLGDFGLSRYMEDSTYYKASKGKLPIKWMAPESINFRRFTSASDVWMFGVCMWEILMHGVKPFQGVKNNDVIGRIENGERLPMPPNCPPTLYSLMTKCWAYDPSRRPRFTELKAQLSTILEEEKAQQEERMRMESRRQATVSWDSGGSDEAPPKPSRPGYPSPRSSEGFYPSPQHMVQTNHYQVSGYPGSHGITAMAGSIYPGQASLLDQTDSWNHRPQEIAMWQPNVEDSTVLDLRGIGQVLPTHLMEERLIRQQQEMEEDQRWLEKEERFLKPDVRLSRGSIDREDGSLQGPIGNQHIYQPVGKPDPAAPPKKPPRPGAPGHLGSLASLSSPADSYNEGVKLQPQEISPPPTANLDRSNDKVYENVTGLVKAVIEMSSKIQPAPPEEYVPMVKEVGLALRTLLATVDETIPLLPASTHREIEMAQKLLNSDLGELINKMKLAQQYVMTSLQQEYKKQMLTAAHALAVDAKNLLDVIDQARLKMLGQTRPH
SMILES,FAK activation (FAK [1]; 10–1000 nM),"FAK activation (positive control) (FAK [1]; 100 nM, Caco-2 cells)",FAK activation (FAK [2]) [%],lowest concentration stimulating Caco-2 cell monolayer wound closure (Caco-2 cells) [nM]
"CN(C)C(CNC(=O)Nc1cc(C(F)(F)F)ccc1N1CCOCC1)c1ccncc1 (stereo not shown) [M64, 1-(2-(dimethylamino)-2-(pyridin-4-yl)ethyl)-3-(2-morpholino-5-(trifluoromethyl)phenyl)urea]",did not activate FAK,–,–,–
COc1ccc(C2CCCN2C(=O)Nc2cc(C(F)(F)F)ccc2N2CCOCC2)cc1 (stereo not shown) [ZN40099027],–,activates FAK,14.8,10
